ChEMBL document CHEMBL2434961, “Development of 3-phenyl-4,5,6,7-tetrahydro-1H-pyrazolo[4,3-c]pyridine derivatives as novel Mycobacterium tuberculosis pantothenate synthetase inhibitors” (Eur J Med Chem, 2013)
Converted amounts (≈) assume the structure as drawn.

How the values were obtained:
[1] = Cytotoxicity against mouse RAW264.7 cells assessed as inhibition of cell viability at 50 uM after 72 hrs by MTT assay relative to control; format: cell-based; settings: read-out: INH
Summary of the method: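 RAW 264.7 mouse macrophage cells exposed to compound at 50 µM for 72 h. Viability assessed by cellular conversion of MTT to formazan.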

[2] = target: T1, Pantothenate synthetase (Mycobacterium tuberculosis) (UniProt P9WIL5); test: Inhibition of Mycobacterium tuberculosis pantothenate synthetase cloned in Escherichia coli BL21 (DE3) using ATP, beta-alanine, pantoic acid as substrate assessed as NAD+ production at 100 uM measured every 12 secs for 120 secs by spectrophotometric analysis relative to control
T1 sequence (whole entry): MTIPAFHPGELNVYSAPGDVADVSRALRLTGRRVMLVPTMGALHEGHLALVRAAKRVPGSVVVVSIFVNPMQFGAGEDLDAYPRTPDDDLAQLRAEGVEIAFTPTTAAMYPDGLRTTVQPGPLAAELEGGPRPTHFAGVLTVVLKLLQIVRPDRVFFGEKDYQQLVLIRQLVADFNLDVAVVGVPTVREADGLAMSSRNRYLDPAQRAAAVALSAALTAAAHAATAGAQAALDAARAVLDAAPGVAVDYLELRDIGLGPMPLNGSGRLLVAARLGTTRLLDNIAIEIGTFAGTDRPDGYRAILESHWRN
Summary of the method: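 Coupled assay linking AMP from β-alanine plus pantoate condensation to NADH oxidation via myokinase, pyruvate kinase and lactate dehydrogenase. Mix held NADH, pantoic acid, β-alanine, ATP, phosphoenolpyruvate and MgCl₂ in buffer; compound (100 µM) added; reaction started with PS. A340 read every 12 s for 120 s. % inhibition = 100 × (1 − (compound rate − background)/(full rate − background)).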

[3] = test system: Mycobacterium tuberculosis; test: Antibacterial activity against Mycobacterium tuberculosis H37Rv ATCC 27294 assessed as growth inhibition after 28 days by agar dilution method; format: functional; settings: H37Rv ATCC 27294, 672 h
Summary of the method: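 Two-fold serial dilutions incorporated into Middlebrook 7H11 agar with OADC, final 50 to 0.78 µg/mL. Inoculum of 1 mg/mL (wet weight) in 0.05% Tween 80 saline, diluted 10⁻² to ~10⁷ cfu/mL. 5 µL spotted per tube, incubated at 37 °C for 28 days. MIC is the lowest concentration giving complete growth inhibition.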

Pantothenate synthetase [4] = target: T2, Pantothenate synthetase (Mycobacterium tuberculosis, UniProt P9WIL5); test: Inhibition of Mycobacterium tuberculosis pantothenate synthetase cloned in Escherichia coli BL21 (DE3) using ATP, beta-alanine, pantoic acid as substrate assessed as NAD+ production measured every 12 secs for 120 secs by spectrophotometric analysis
T2 sequence (P9WIL5 whole entry): T1 sequence (whole entry)
Summary of the method: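 Same AMP-coupled NADH/A340 PS assay (NADH, pantoic acid, β-alanine, ATP, PEP, MgCl₂, myokinase, pyruvate kinase, LDH; reaction started with enzyme; read every 12 s for 120 s). IC₅₀ determined for compounds exceeding 60% inhibition at 100 µM, using rate-based % inhibition corrected for background.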

Pantothenate synthetase [5] = target: T2, Pantothenate synthetase; test: Binding affinity to Mycobacterium tuberculosis pantothenate synthetase

Compound	cytotoxicity at 72 h, 50 µM [1] [%]	inhibition [2] [%]	MIC [3] [µM]	IC50 (Pantothenate synthetase [4]) [µM]	Kd (Pantothenate synthetase [5]) [µM]
O=C(c1ccccc1)n1nc(-c2ccccc2)c2c1CCN(S(=O)(=O)c1ccc([N+](=O)[O-])cc1)C2	18.6	39.7	25.6 (≈ 12.5 µg/mL)	–	–
CC(=O)c1ccc(NC(=O)N2CCc3c(c(-c4ccccc4)nn3C(=O)c3ccccc3)C2)cc1	12.8	43.7	> 108	–	–
Cc1ccc(NC(=O)N2CCc3c(c(-c4ccccc4)nn3C(=O)c3ccccc3)C2)cc1	57.1	49.4	114 (≈ 49.8 µg/mL)	–	–
O=C(c1ccccc1)n1nc(-c2ccccc2)c2c1CCN(C(=S)NCc1ccccc1)C2	0	52.1	110 (≈ 50 µg/mL)	–	–
O=C(Nc1ccc(Cl)cc1)N1CCc2c(c(-c3ccccc3)nn2C(=O)c2ccccc2)C1	4.9	40.2	109 (≈ 50 µg/mL)	–	–
O=C(c1ccccc1)n1nc(-c2ccccc2)c2c1CCN(C(=S)Nc1ccc(Cl)cc1)C2	0	37.7	106 (≈ 50 µg/mL)	–	–
CC(=O)c1ccc(S(=O)(=O)N2CCc3c(c(-c4ccccc4)nn3C(=O)c3ccccc3)C2)cc1	5.3	78.5	51.5 (≈ 25 µg/mL)	39.1	–
O=C(Nc1ccc([N+](=O)[O-])cc1)N1CCc2c(c(-c3ccccc3)nn2C(=O)C2CCCCC2)C1	14.9	50.8	52.8 (≈ 25 µg/mL)	–	–
NNC(=O)c1ccncc1 [ISONIAZID]	–	0	0.72 (≈ 0.0987 µg/mL)	–	–
O=C(C1CCCCC1)n1nc(-c2ccccc2)c2c1CCN(C(=S)Nc1ccc([N+](=O)[O-])cc1)C2	0	47.3	53.5 (≈ 26.2 µg/mL)	–	–
Cc1ccc(NC(=S)N2CCc3c(c(-c4ccccc4)nn3C(=O)C3CCCCC3)C2)cc1	27.8	50.5	51.1 (≈ 23.4 µg/mL)	–	–
O=C(Nc1cccc2ccccc12)N1CCc2c(c(-c3ccccc3)nn2C(=O)C2CCCCC2)C1	4.1	50.9	52.2 (≈ 25 µg/mL)	–	–
COc1ccc(NC(=O)N2CCc3c(c(-c4ccccc4)nn3C(=O)C3CCCCC3)C2)cc1	52.5	38.7	109 (≈ 50 µg/mL)	–	–
Cc1ccc2c(c1)C=C(C(=O)NS(=O)(=O)c1cc3ccccc3o1)C2CC(=O)O (configuration not stated)	–	–	–	–	1.8
O=C(Nc1ccc(Cl)cc1)N1CCc2c(c(-c3ccccc3)nn2C(=O)C2CCCCC2)C1	4	54.7	108 (≈ 50 µg/mL)	–	–
C=CCNC(=S)N1CCc2c(c(-c3ccccc3)nn2C(=O)c2ccccc2)C1	6	41.7	> 124	–	–
O=C(NCc1ccccc1)N1CCc2c(c(-c3ccccc3)nn2C(=O)c2ccccc2)C1	0.7	46.2	114 (≈ 49.8 µg/mL)	–	–
CC(C)NC(=O)N1CCc2c(c(-c3ccccc3)nn2C(=O)c2ccccc2)C1	10.6	40.9	129 (≈ 50 µg/mL)	–	–
Cc1ccc(NC(=O)N2CCc3c(c(-c4ccccc4)nn3C(=O)C3CCCCC3)C2)cc1	15.1	40.8	56.5 (≈ 25 µg/mL)	–	–
COc1ccc(NC(=S)N2CCc3c(c(-c4ccccc4)nn3C(=O)c3ccccc3)C2)cc1	0	10.2	107 (≈ 50 µg/mL)	–	–
O=C(Nc1cccc2ccccc12)N1CCc2c(c(-c3ccccc3)nn2C(=O)c2ccccc2)C1	4.7	89.8	48.8 (≈ 23.1 µg/mL)	38.2	–
O=C(C1CCCCC1)n1nc(-c2ccccc2)c2c1CCN(S(=O)(=O)c1ccc([N+](=O)[O-])cc1)C2	8.3	50.2	50.5 (≈ 25 µg/mL)	–	–

Compound	cytotoxicity at 72 h, 50 µM [1] [%]	inhibition [2] [%]	MIC [3] [µM]	IC50 (Pantothenate synthetase [4]) [µM]	Kd (Pantothenate synthetase [5]) [µM]
O=C(c1ccccc1)n1nc(-c2ccccc2)c2c1CCN(S(=O)(=O)c1ccc(F)cc1)C2	0	77	54.2 (≈ 25 µg/mL)	38.6	–
O=C(C1CCCCC1)n1nc(-c2ccccc2)c2c1CCN(C(=S)Nc1ccc(F)cc1)C2	58.4	49.2	105 (≈ 48.7 µg/mL)	–	–
CC(=O)c1ccc(S(=O)(=O)N2CCc3c(c(-c4ccccc4)nn3C(=O)C3CCCCC3)C2)cc1	11.5	39.2	50.8 (≈ 25 µg/mL)	–	–
O=C(C1CCCCC1)n1nc(-c2ccccc2)c2c1CCN(S(=O)(=O)c1ccc(F)cc1)C2	1.4	46.8	53.5 (≈ 25 µg/mL)	–	–
Cc1ccc(NC(=S)N2CCc3c(c(-c4ccccc4)nn3C(=O)c3ccccc3)C2)cc1	0	23.9	> 110	–	–
O=C(c1ccccc1)n1nc(-c2ccccc2)c2c1CCN(C(=S)Nc1ccc(F)cc1)C2	0.5	43.5	110 (≈ 50 µg/mL)	–	–
O=C(C1CCCCC1)n1nc(-c2ccccc2)c2c1CCN(C(=S)NCc1ccccc1)C2	20.6	51.4	108 (≈ 49.5 µg/mL)	–	–
CCOc1ccc(NC(=O)N2CCc3c(c(-c4ccccc4)nn3C(=O)c3ccccc3)C2)cc1	0	47.2	> 107	–	–
CC(=O)c1ccc(NC(=O)N2CCc3c(c(-c4ccccc4)nn3C(=O)C3CCCCC3)C2)cc1	22.5	51.4	108 (≈ 50.9 µg/mL)	–	–
Cc1ccc(S(=O)(=O)N2CCc3c(c(-c4ccccc4)nn3C(=O)C3CCCCC3)C2)cc1	0	41.6	53.9 (≈ 25 µg/mL)	–	–
O=C(Nc1ccc(Br)cc1)N1CCc2c(c(-c3ccccc3)nn2C(=O)c2ccccc2)C1	42	60.6	99.7 (≈ 50 µg/mL)	82.1	–
O=C(Nc1ccc([N+](=O)[O-])cc1)N1CCc2c(c(-c3ccccc3)nn2C(=O)c2ccccc2)C1	0	95.7	26.7 (≈ 12.5 µg/mL)	21.8	–
O=C(C1CCCCC1)n1nc(-c2ccccc2)c2c1CCN(C(=S)Nc1ccc(Cl)cc1)C2	51.1	56.3	109 (≈ 52.2 µg/mL)	–	–
O=C(NCc1ccccc1)N1CCc2c(c(-c3ccccc3)nn2C(=O)C2CCCCC2)C1	35.7	49.1	54.5 (≈ 24.1 µg/mL)	–	–
CC(C)(C)OC(=O)N1CCc2[nH]nc(-c3ccccc3)c2C1	–	–	26.7 (≈ 7.99 µg/mL)	21.8	–
CCOc1ccc(NC(=O)N2CCc3c(c(-c4ccccc4)nn3C(=O)C3CCCCC3)C2)cc1	4.9	48.5	106 (≈ 50 µg/mL)	–	–
CC[C@@H](CO)NCCN[C@@H](CC)CO [ETHAMBUTOL]	–	0	15.3 (≈ 3.12 µg/mL)	–	–
Cc1ccc(S(=O)(=O)N2CCc3c(c(-c4ccccc4)nn3C(=O)c3ccccc3)C2)cc1	0	9	109 (≈ 50 µg/mL)	–	–
O=C(Nc1ccc(Br)cc1)N1CCc2c(c(-c3ccccc3)nn2C(=O)C2CCCCC2)C1	0	50.5	98.5 (≈ 50 µg/mL)	–	–
O=C(c1ccccc1)n1nc(-c2ccccc2)c2c1CCN(S(=O)(=O)c1cccs1)C2	6.8	48.7	55.6 (≈ 25 µg/mL)	–	–
O=C(C1CCCCC1)n1nc(-c2ccccc2)c2c1CCN(S(=O)(=O)c1cccs1)C2	8.1	52	54.9 (≈ 25 µg/mL)	–	–
COc1ccc(NC(=S)N2CCc3c(c(-c4ccccc4)nn3C(=O)C3CCCCC3)C2)cc1	9.5	50.6	102 (≈ 48.3 µg/mL)	–	–
